Measurements from ChEMBL document CHEMBL4385626, “SAR optimization studies on modified salicylamides as a potential treatment for acute myeloid leukemia through inhibition of the CREB pathway” (Bioorg Med Chem Lett, 2019).
Each block holds one compound with its values, some of them ahead of it. Active and inactive are the calls of the source. The calls are words filed in the database; no cut-off is given here.

Columns and labels:
[1] = system: NALM-6; test: Cytotoxicity against human NALM6 cells incubated for 3 days by CellTiter-Glo luminescent assay; format: functional, cell-based; settings: NALM-6, 72 h
Outline: (§1)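 CellTiter-Glo viability read-out on leukemia cell lines. IC50 reported as the average of triplicates.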

[2] = system: HL-60; test: Cytotoxicity against human HL60 cells incubated for 3 days by CellTiter-Glo luminescent assay; format: functional, cell-based; settings: HL-60, 72 h; outline: as §1
[3] = system: KG-1; test: Cytotoxicity against human KG1 cells incubated for 3 days by CellTiter-Glo luminescent assay; format: functional, cell-based; settings: KG-1, 72 h; outline: as §1
[4] = system: Jurkat; test: Cytotoxicity against human Jurkat cells incubated for 3 days by CellTiter-Glo luminescent assay; format: functional, cell-based; settings: 72 h; outline: as §1
[5] = Inhibition of KIX-RLucC fused CBP (unknown origin) binding to KID-RLucN fused CREB (unknown origin) transfected in human HEK293 cells preincubated with compound 30 mins before forskolin addition and measured after 90 mins in presence of coelenterazine by split Renilla luciferase complementation assay
[6] = Metabolic stability in human liver microsomes assessed as half life in presence of NADPH by LC-MS/MS analysis; format: ADME, Microsome
[7] = species on record: Homo sapiens; test: Inhibition of CBP KIX domain (unknown origin) binding to BODIPY-labeled phosphorylated CREB KID domain (unknown origin) interaction pre-incubated for 30 mins by fluorescence polarization assay
Outline: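 Fluorescence polarization with BODIPY-labeled phosphorylated CREB KID domain and the CBP KIX domain. Polarization reports the degree of KIX-KID binding.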

[8] = Metabolic stability in mouse liver microsomes assessed as half life in presence of NADPH by LC-MS/MS analysis; format: ADME, Microsome

SMILES: O=C(Nc1cc(C(F)(F)F)cc(C(F)(F)F)c1)c1cc(F)ccc1O
IC50 [1]: 620 nM
IC50 [2]: 320 nM
IC50 [3]: 470 nM
IC50 [4]: 500 nM

SMILES: O=C(Nc1ccc(C(F)(F)F)c(Cl)c1)c1cc(Cl)ccc1O
IC50 [1]: 1220 nM
IC50 [2]: 460 nM
IC50 [3]: 450 nM
IC50 [4]: 690 nM

SMILES: N#Cc1ccc(NC(=O)c2ccc(Br)cc2O)cc1Cl
IC50 [1]: 920 nM
IC50 [2]: 440 nM
IC50 [3]: 960 nM
IC50 [4]: 750 nM

SMILES: O=C(Nc1cc(C(F)(F)F)cc(C(F)(F)F)c1)c1ccc(Br)cc1O
IC50 [1]: 1200 nM
IC50 [2]: 270 nM
IC50 [3]: 830 nM
IC50 [4]: 930 nM

SMILES: N#Cc1cc(Cl)ccc1NC(=O)c1ccc2cccnc2c1O
IC50 [1]: 280 nM
IC50 [2]: 790 nM
IC50 [3]: 3540 nM
IC50 [4]: 170 nM

SMILES: O=C(Nc1ccc(C(F)(F)F)cc1)c1ccc(Cl)cc1O
IC50 [1]: 1180 nM
IC50 [2]: 630 nM
IC50 [3]: 580 nM
IC50 [4]: 670 nM

SMILES: N#Cc1ccc(NC(=O)c2cc(Cl)ccc2O)c(Cl)c1
IC50 [1]: 730 nM
IC50 [2]: 500 nM
IC50 [3]: 860 nM
IC50 [4]: 620 nM

IC50 [5]: 1520 nM
SMILES: O=C(Nc1ccc([N+](=O)[O-])cc1Cl)c1cc(F)ccc1O
IC50 [1]: 910 nM
IC50 [2]: 280 nM
IC50 [3]: 490 nM
IC50 [4]: 530 nM

IC50 [5]: 3030 nM
SMILES: N#Cc1ccc(NC(=O)c2cc(Br)ccc2O)cc1
IC50 [2]: 620 nM
IC50 [3]: 1290 nM

SMILES: O=C(Nc1cc(F)cc(F)c1)c1ccc2cccnc2c1O
IC50 [1]: 310 nM
IC50 [2]: 510 nM
IC50 [3]: 3340 nM
IC50 [4]: 430 nM

SMILES: O=C(Nc1ccc(Cl)cc1Cl)c1cc(F)ccc1O
IC50 [1]: 1620 nM
IC50 [2]: 890 nM
IC50 [3]: 850 nM
IC50 [4]: 880 nM

half-life [6]: 2.65 h
inhibition [7]: Active
half-life [8]: 0.53 h
IC50 [5]: 2530 nM
SMILES: O=C(Nc1cc(C(F)(F)F)cc(C(F)(F)F)c1)c1ccc(Cl)cc1O
IC50 [1]: 850 nM
IC50 [2]: 200 nM
IC50 [3]: 620 nM
IC50 [4]: 570 nM

SMILES: O=C(Nc1ccc(C(F)(F)F)cc1)c1ccc(C(F)(F)F)cc1O
IC50 [1]: 1120 nM
IC50 [2]: 380 nM
IC50 [3]: 780 nM
IC50 [4]: 820 nM

SMILES: O=C(Nc1ccc(Br)c(Cl)c1)c1cc(F)ccc1O
IC50 [1]: 1250 nM
IC50 [2]: 600 nM
IC50 [3]: 670 nM
IC50 [4]: 860 nM

SMILES: O=C(Nc1ccc(C(F)(F)F)cc1)c1ccc(Br)cc1O
IC50 [1]: 690 nM
IC50 [2]: 360 nM
IC50 [3]: 340 nM
IC50 [4]: 500 nM

SMILES: O=C(Nc1ccc(OC(F)(F)F)c(Cl)c1)c1ccc(C(F)(F)F)cc1O
IC50 [1]: 950 nM
IC50 [2]: 380 nM
IC50 [3]: 640 nM
IC50 [4]: 790 nM

SMILES: O=C(Nc1ccc(C(F)(F)F)cc1)c1cc(Br)c(-c2ccccc2)cc1O
IC50 [1]: 1000 nM
IC50 [2]: 540 nM
IC50 [3]: 400 nM
IC50 [4]: 740 nM

SMILES: O=C(Nc1ccc([N+](=O)[O-])cc1)c1cc(F)ccc1O
IC50 [1]: 2080 nM
IC50 [2]: 520 nM
IC50 [3]: 1100 nM
IC50 [4]: 940 nM

IC50 [5]: > 7000 nM
SMILES: N#Cc1ccc(NC(=O)c2ccc3ccccc3c2)cc1
IC50 [2]: > 10000 nM
IC50 [3]: > 10000 nM

SMILES: O=C(Nc1cc(C(F)(F)F)cc(C(F)(F)F)c1)c1cc(Cl)ccc1O [IMD-0354]
IC50 [1]: 630 nM
IC50 [2]: 160 nM
IC50 [3]: 500 nM
IC50 [4]: 480 nM

SMILES: O=C(Nc1cc(C(F)(F)F)cc(C(F)(F)F)c1)c1cc(Br)c(F)cc1O
IC50 [1]: 950 nM
IC50 [2]: 250 nM
IC50 [3]: 510 nM
IC50 [4]: 700 nM

SMILES: N#Cc1ccc(NC(=O)c2ccc(Br)cc2O)c(Cl)c1
IC50 [1]: 1860 nM
IC50 [2]: 730 nM
IC50 [3]: 790 nM
IC50 [4]: 750 nM

SMILES: N#Cc1ccc(NC(=O)c2ccc3cccnc3c2O)c(C#N)c1
IC50 [1]: 350 nM
IC50 [2]: 890 nM
IC50 [3]: 3770 nM
IC50 [4]: 270 nM

SMILES: O=C(Nc1cccc(C(F)(F)F)c1)c1cc(F)ccc1O
IC50 [1]: 1800 nM
IC50 [2]: 970 nM
IC50 [3]: 1010 nM
IC50 [4]: 840 nM

SMILES: O=C(Nc1cc(C(F)(F)F)cc(C(F)(F)F)c1)c1cc(Cl)c(-c2ccccc2)cc1O
IC50 [1]: 560 nM
IC50 [2]: 790 nM
IC50 [3]: 430 nM
IC50 [4]: 540 nM

SMILES: O=C(Nc1ccc(C(F)(F)F)cc1)c1cc(Cl)c(-c2ccccc2)cc1O
IC50 [1]: 800 nM
IC50 [2]: 490 nM
IC50 [3]: 770 nM
IC50 [4]: 1160 nM

SMILES: O=C(Nc1cc(Cl)cc(Cl)c1)c1cc(F)ccc1O
IC50 [1]: 1440 nM
IC50 [2]: 600 nM
IC50 [3]: 780 nM
IC50 [4]: 710 nM

SMILES: O=C(Nc1ccc(Cl)cc1)c1ccc2cccnc2c1O
IC50 [1]: 380 nM
IC50 [2]: 630 nM
IC50 [3]: 3300 nM
IC50 [4]: 510 nM
